Assay results published in ChEMBL document CHEMBL1806357, “A regioselective synthesis of some new pyrazol-1'-ylpyrazolo[1,5-a]pyrimidines in aqueous medium and their evaluation as antimicrobial agents” (2011).
Converted amounts (≈) assume the structure as drawn.

Columns and labels:
Escherichia coli [1] = assay: Antibacterial activity against Escherichia coli ATCC 8739 after 24 hrs by broth microdilution method; assay type: functional
Fusarium oxysporum [2] = assay: Antifungal activity against Fusarium oxysporum at 10 ug/ml after 7 days by poisoned food technique relative to control; assay type: functional
Summary of the method: (§1)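 Poisoned food technique with soil-isolated fungi on PDA. Compound from a 1 mg/ml DMSO stock was added to molten agar at 40 ± 2 °C to give 10, 50, 100 or 200 µg/ml. A 6 mm mycelial disc from a 6-day culture was placed centrally, and plates were held at 28 ± 1 °C. Radial growth was measured after 7 days, and % inhibition was calculated against PDA/DMSO control, in triplicate.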

Alternaria alternata [3] = assay: Antifungal activity against Alternaria alternata at 200 ug/ml after 7 days by poisoned food technique relative to control; assay type: functional; summary of the method: as §1
Helminthosporium [4] = assay: Antifungal activity against Helminthosporium sp. at 200 ug/ml after 7 days by poisoned food technique relative to control; assay type: functional; summary of the method: as §1
Fusarium oxysporum [5] = assay: Antifungal activity against Fusarium oxysporum at 100 ug/ml after 7 days by poisoned food technique relative to control; assay type: functional; summary of the method: as §1
Pseudomonas aeruginosa [6] = assay: Antibacterial activity against Pseudomonas aeruginosa ATCC 25668 at 2 mg/ml after 24 hrs by agar-well diffusion technique; assay type: functional; conditions: ATCC 25668, 24 h, read-out: DIZ
Summary of the method: (§2)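 Agar-well diffusion used MHA seeded with 24 h cultures at 0.5 McFarland (1 × 10^6 CFU/ml). 100 µl of compound (2 mg/ml in DMSO, filter-sterilized) went into each 6 mm well. Plates were incubated upright at 37 ± 1 °C for 24 h, and the inhibition zone diameter was measured in mm. DMSO was the negative control. Values are the mean of three replicates.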

Aspergillus terreus [7] = assay: Antifungal activity against Aspergillus terreus at 10 ug/ml after 7 days by poisoned food technique relative to control; assay type: functional; summary of the method: as §1
Alternaria alternata [8] = assay: Antifungal activity against Alternaria alternata at 50 ug/ml after 7 days by poisoned food technique relative to control; assay type: functional; summary of the method: as §1
Fusarium oxysporum [9] = assay: Antifungal activity against Fusarium oxysporum at 10 ug/ml after 7 days by poisoned food technique relative to 10 ug/ml mancozeb; assay type: functional
Helminthosporium [10] = assay: Antifungal activity against Helminthosporium sp. at 50 ug/ml after 7 days by poisoned food technique relative to control; assay type: functional; summary of the method: as §1
Bacillus cereus [11] = assay: Antibacterial activity against Bacillus cereus ATCC 11778 after 24 hrs by broth microdilution method; assay type: functional
Escherichia coli [12] = assay: Antibacterial activity against Escherichia coli ATCC 8739 at 2 mg/ml after 24 hrs by agar-well diffusion technique; assay type: functional; conditions: ATCC 8739, 24 h, read-out: DIZ; summary of the method: as §2
Bacillus cereus [13] = assay: Antibacterial activity against Bacillus cereus ATCC 11778 at 2 mg/ml after 24 hrs by agar-well diffusion technique; assay type: functional; conditions: ATCC 11778, 24 h, read-out: DIZ; summary of the method: as §2
Aspergillus terreus [14] = assay: Antifungal activity against Aspergillus terreus at 50 ug/ml after 7 days by poisoned food technique relative to control; assay type: functional; summary of the method: as §1
Helminthosporium [15] = assay: Antifungal activity against Helminthosporium sp. at 100 ug/ml after 7 days by poisoned food technique relative to control; assay type: functional; summary of the method: as §1
Aspergillus terreus [16] = assay: Antifungal activity against Aspergillus terreus at 100 ug/ml after 7 days by poisoned food technique relative to control; assay type: functional; summary of the method: as §1
Staphylococcus aureus [17] = assay: Antibacterial activity against Staphylococcus aureus ATCC 9144 at 2 mg/ml after 24 hrs by agar-well diffusion technique; assay type: functional; conditions: ATCC 9144, 24 h, read-out: DIZ; summary of the method: as §2
Helminthosporium [18] = assay: Antifungal activity against Helminthosporium sp. at 10 ug/ml after 7 days by poisoned food technique relative to control; assay type: functional; summary of the method: as §1
Aspergillus terreus [19] = assay: Antifungal activity against Aspergillus terreus at 200 ug/ml after 7 days by poisoned food technique relative to control; assay type: functional; summary of the method: as §1
Alternaria alternata [20] = assay: Antifungal activity against Alternaria alternata at 10 ug/ml after 7 days by poisoned food technique relative to control; assay type: functional; summary of the method: as §1
Alternaria alternata [21] = assay: Antifungal activity against Alternaria alternata at 100 ug/ml after 7 days by poisoned food technique relative to control; assay type: functional; summary of the method: as §1
Pseudomonas aeruginosa [22] = assay: Antibacterial activity against Pseudomonas aeruginosa ATCC 25668 after 24 hrs by broth microdilution method; assay type: functional
Alternaria alternata [23] = assay: Antifungal activity against Alternaria alternata at 10 ug/ml after 7 days by poisoned food technique relative to 10 ug/ml mancozeb; assay type: functional
Helminthosporium [24] = assay: Antifungal activity against Helminthosporium sp. at 10 ug/ml after 7 days by poisoned food technique relative to 10 ug/ml mancozeb; assay type: functional
Fusarium oxysporum [25] = assay: Antifungal activity against Fusarium oxysporum at 200 ug/ml after 7 days by poisoned food technique relative to control; assay type: functional; summary of the method: as §1
Staphylococcus aureus [26] = assay: Antibacterial activity against Staphylococcus aureus ATCC 9144 after 24 hrs by broth microdilution method; assay type: functional
Fusarium oxysporum [27] = assay: Antifungal activity against Fusarium oxysporum at 50 ug/ml after 7 days by poisoned food technique relative to control; assay type: functional; summary of the method: as §1
Bacillus cereus [28] = assay: Antibacterial activity against Bacillus cereus ATCC 11778 at 1 mg/ml after 24 hrs by agar-well diffusion technique; assay type: functional; conditions: ATCC 11778, 24 h, read-out: DIZ
Pseudomonas aeruginosa [29] = assay: Antibacterial activity against Pseudomonas aeruginosa ATCC 25668 at 1 mg/ml after 24 hrs by agar-well diffusion technique; assay type: functional; conditions: ATCC 25668, 24 h, read-out: DIZ
Staphylococcus aureus [30] = assay: Antibacterial activity against Staphylococcus aureus ATCC 9144 at 1 mg/ml after 24 hrs by agar-well diffusion technique; assay type: functional; conditions: ATCC 9144, 24 h, read-out: DIZ
Escherichia coli [31] = assay: Antibacterial activity against Escherichia coli ATCC 8739 at 1 mg/ml after 24 hrs by agar-well diffusion technique; assay type: functional; conditions: ATCC 8739, 24 h, read-out: DIZ
Pseudomonas aeruginosa [32] = assay: Antibacterial activity against Pseudomonas aeruginosa ATCC 25668 at 4 ug/ml after 24 hrs by agar-well diffusion technique; assay type: functional, organism-based
Summary of the method: (§3)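 Agar-well diffusion. Bacteria were kept at 5–8 °C on Brain Heart Infusion agar. Inocula came from 24 h cultures adjusted to 0.5 McFarland (1 × 10^6 CFU/ml). 100 µl was seeded into 20 ml molten Mueller Hinton agar. 6 mm wells received 100 µl of sample, with gentamicin standard at 4 µg/ml and DMSO as negative control. Plates ran 24 h at 37 ± 1 °C; inhibition zone diameter in mm.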

Bacillus cereus [33] = assay: Antibacterial activity against Bacillus cereus ATCC 11778 at 4 ug/ml after 24 hrs by agar-well diffusion technique; assay type: functional, organism-based; summary of the method: as §3
Staphylococcus aureus [34] = assay: Antibacterial activity against Staphylococcus aureus ATCC 9144 at 4 ug/ml after 24 hrs by agar-well diffusion technique; assay type: functional, organism-based; summary of the method: as §3
Escherichia coli [35] = assay: Antibacterial activity against Escherichia coli ATCC 8739 at 4 ug/ml after 24 hrs by agar-well diffusion technique; assay type: functional, organism-based; summary of the method: as §3

Compound | MIC (Escherichia coli [1]; ATCC 8739, 24 h) [µg/mL] | Activity (Fusarium oxysporum [2]) [%] | Activity (Alternaria alternata [3]) [%] | Activity (Helminthosporium [4]) [%] | Activity (Fusarium oxysporum [5]) [%] | zone of inhibition at 2000 µg/mL (Pseudomonas aeruginosa [6]) [mm] | Activity (Aspergillus terreus [7]) [%] | Activity (Alternaria alternata [8]) [%] | Activity (Helminthosporium [10]) [%] | MIC (Bacillus cereus [11]; ATCC 11778, 24 h) [µg/mL] | zone of inhibition at 2000 µg/mL (Escherichia coli [12]) [mm] | zone of inhibition at 2000 µg/mL (Bacillus cereus [13]) [mm] | Activity (Aspergillus terreus [14]) [%] | Activity (Helminthosporium [15]) [%] | Activity (Aspergillus terreus [16]) [%] | zone of inhibition at 2000 µg/mL (Staphylococcus aureus [17]) [mm] | Activity (Helminthosporium [18]) [%] | Activity (Aspergillus terreus [19]) [%] | MIC (Pseudomonas aeruginosa [22]; ATCC 25668, 24 h) [µg/mL] | MIC (Staphylococcus aureus [26]; ATCC 9144, 24 h) [µg/mL] | further results
Cc1cc(C)n2nc(-n3nc(C)cc3C)cc2n1 | > 400 | 56 | 73.1 | 79.2 | 67 | 7 | 9.87 | 69.5 | 66.6 | > 400 | 7 | 7 | 33.7 | 79.2 | 68.5 | 7 | 42.2 | 73.2 | > 400 | 400 (≈ 1660 µM) | fold change (FC) (Fusarium oxysporum [9]): 2; Activity (Alternaria alternata [20]): 47.5%; Activity (Alternaria alternata [21]): 71.6%; fold change (FC) (Alternaria alternata [23]): 2.6; fold change (FC) (Helminthosporium [24]): 3.4; Activity (Fusarium oxysporum [25]): 71.9%; Activity (Fusarium oxysporum [27]): 67%
Cc1nn(-c2cc3nc(C)c4c(n3n2)CCC4)c2c1CCC2 | > 400 | – | – | – | – | 7 | – | – | – | 400 (≈ 1360 µM) | 7 | 7 | – | – | – | 7 | – | – | > 400 | 400 (≈ 1360 µM) | –
Cc1ccc(-c2cc(C)nn2-c2cc3nc(C)cc(-c4ccc(C)cc4)n3n2)cc1 | 50 (≈ 127 µM) | – | – | – | – | 8 | – | – | – | 100 (≈ 254 µM) | 10.5 | 8.5 | – | – | – | 8 | – | – | 100 (≈ 254 µM) | 100 (≈ 254 µM) | –
CC(=O)NC[C@H]1CN(c2ccc(N3CCOCC3)c(F)c2)C(=O)O1 [LINEZOLID] | > 100 | – | – | – | – | – | – | – | – | > 100 | – | – | – | – | – | – | – | – | > 100 | – | zone of inhibition at 1000 µg/mL (Bacillus cereus [28]): 10 mm; zone of inhibition at 1000 µg/mL (Pseudomonas aeruginosa [29]): 8.5 mm; zone of inhibition at 1000 µg/mL (Staphylococcus aureus [30]): 18 mm; zone of inhibition at 1000 µg/mL (Escherichia coli [31]): 12 mm
COc1ccc(-c2cc(C)nn2-c2cc3nc(C)cc(-c4ccc(OC)cc4)n3n2)cc1 | > 100 | 6.55 | 11.1 | 62.2 | 26.2 | 8 | 2.5 | 0 | 0 | > 100 | 8 | 8 | 6.25 | 27.7 | 7.5 | 8 | 0 | 11.3 | > 100 | > 100 | Activity (Alternaria alternata [20]): 0%; Activity (Alternaria alternata [21]): 11.1%; Activity (Fusarium oxysporum [25]): 20%; Activity (Fusarium oxysporum [27]): 3.27%
GENTAMICIN | – | – | – | – | – | – | – | – | – | – | – | – | – | – | – | – | – | – | – | – | MIC (Escherichia coli [1]): 4 µg/mL; inhibition zone (IZ) (Pseudomonas aeruginosa [32]): 12 mm; MIC (Bacillus cereus [11]): 4 µg/mL; inhibition zone (IZ) (Bacillus cereus [33]): 14 mm; inhibition zone (IZ) (Staphylococcus aureus [34]): 14 mm; MIC (Pseudomonas aeruginosa [22]): 2 µg/mL; inhibition zone (IZ) (Escherichia coli [35]): 24 mm; MIC (Staphylococcus aureus [26]): 2 µg/mL
Cc1cc(-c2ccc(Br)cc2)n2nc(-n3nc(C)cc3-c3ccc(Br)cc3)cc2n1 | > 100 | – | – | – | – | 8 | – | – | – | > 100 | 8 | 8 | – | – | – | 8 | – | – | > 100 | > 100 | –
Cc1cc(-c2ccc(Cl)cc2)n2nc(-n3nc(C)cc3-c3ccc(Cl)cc3)cc2n1 | 25 (≈ 57.6 µM) | 1.63 | 0 | 36.6 | 9.8 | 10 | 0 | 0 | 15.5 | 50 (≈ 115 µM) | 13 | 13 | 0 | 17.7 | 2.5 | 9 | 11.1 | 12.5 | 100 (≈ 230 µM) | 100 (≈ 230 µM) | Activity (Alternaria alternata [20]): 0%; Activity (Alternaria alternata [21]): 0%; Activity (Fusarium oxysporum [25]): 16.3%; Activity (Fusarium oxysporum [27]): 3.27%
Cc1cc(-c2ccccc2)n2nc(-n3nc(C)cc3-c3ccccc3)cc2n1 | 200 (≈ 547 µM) | 8.53 | 20.7 | 0 | 3.65 | 7.5 | 7.4 | 20.7 | 0 | 200 (≈ 547 µM) | 8 | 8 | 13.5 | 0 | 19.2 | 8 | 0 | 19.7 | > 200 | 200 (≈ 547 µM) | Activity (Alternaria alternata [20]): 18.2%; Activity (Alternaria alternata [21]): 19.5%; Activity (Fusarium oxysporum [25]): 2.4%; Activity (Fusarium oxysporum [27]): 6.09%
Cc1cc(-c2cccs2)n2nc(-n3nc(C)cc3-c3cccs3)cc2n1 | 200 (≈ 530 µM) | – | – | – | – | 8 | – | – | – | > 200 | 8 | 8 | – | – | – | 8 | – | – | 200 (≈ 530 µM) | 200 (≈ 530 µM) | –
